Results of several laboratories.
Lines come from different studies, so protocols differ.
HRH1: Histamine H1 receptor (HRH1, Homo sapiens, UniProt P35367)
emrE: emrE (Escherichia coli, UniProt P23895)
MAOB: Amine oxidase [flavin-containing] B (MAOB, Homo sapiens, UniProt P27338)
CA9: Carbonic anhydrase 9 (CA9, Homo sapiens, UniProt Q16790)
CHRNA9: Neuronal acetylcholine receptor subunit alpha-9 (CHRNA9, Homo sapiens, UniProt Q9UGM1)

SMILES	target	test	test system	conditions	quantity	value
CCOC(=O)c1ccc(OC(=O)CCCCCN=C(N)N)cc1	Urokinase-type plasminogen activator (PLAU, Homo sapiens, UniProt P00749)	enzyme activity, inhibitor			IC50	0.0236 µM
COc1cc2c(cc1OC)CN(CCc1ccc(NC(=O)c3cccc4c(=O)c5cccc(OC)c5[nH]c34)cc1)CC2	HRH1	cell-free assay			Ki	> 10 µM
CN1CC[C@@]2(C)c3cc(OC(=O)Nc4ccccc4)ccc3N(C)[C@@H]12	Retinaldehyde dehydrogenase 3 (ALDH1A3, Homo sapiens, UniProt P47895)	enzyme activity, inhibitor			IC50	< 10 µM
Cc1nccc2c1[nH]c1ccccc12	emrE	binding, fluorescence			Kd	46 µM
CC[C@H](C)[C@H](NC(=O)[C@H](C)NC(=O)[C@H](CCC(=O)O)NC(=O)[C@H](Cc1c[nH]cn1)NC(=O)[C@H](CC(C)C)NC(=O)[C@@H](NC(=O)[C@H](Cc1ccccc1)NC(=O)[C@H](CO)NC(=O)[C@@H](NC(=O)[C@H](CC(C)C)NC(=O)[C@H](CC(=O)O)NC(=O)[C@H](CC(C)C)NC(=O)[C@@H]1CCCN1)[C@@H](C)O)C(C)C)C(=O)O	MAOB	enzyme activity, inhibitor, fluorescence			IC50	1900 µM
CCCCC1CNC2CCc3ccc(OC)cc3C12 (racemic)	HRH1	ligand displacement, radioligand			Ki	0.135 µM
N#C[Se]CCCCOc1ccc2c(-c3ccccc3)cc(=O)oc2c1	CA9	enzyme activity, inhibitor, stopped-flow			Ki	0.211 µM
CC[C@H](C)[C@H](N)C(=O)N1CCC[C@H]1C(=O)N1CCC[C@H]1C(=O)NCC(=O)N[C@H](C(=O)N1CCC[C@H]1C(=O)N[C@@H](Cc1ccc(O)cc1)C(=O)O)C(C)C	MAOB	enzyme activity, inhibitor, fluorescence			IC50	9410 µM
Cc1c(Cl)c(=O)oc2cc(OCCCC[Se]C#N)ccc12	CA9	enzyme activity, inhibitor, stopped-flow			Ki	0.0429 µM
CCC[N+]1(CC)CCN(c2ccc(C#N)cc2)CC1	CHRNA9	ion current, agonist, two-electrode voltage clamp		oocytes	EC50	1.9 µM
CC1=C(O)C(=O)C=C2C1=CC=C1[C@@]2(C)CC[C@@]2(C)[C@@H]3C[C@](C)(C(=O)O)CC[C@]3(C)CC[C@]12C	Cytochrome P450 3A5 (CYP3A5, Homo sapiens, UniProt P20815)	binding, BLI	SAS		Kd	2.07 µM
CCC[N+]1(C)CCN(c2ccccc2)CC1	CHRNA9	ion current, agonist, two-electrode voltage clamp		oocytes	EC50	60 µM
C[n+]1ccc(-c2cc[n+](C)cc2)cc1	emrE	binding, fluorescence			Kd	73 µM
